Measured values taken from PubChem BioAssay AID623913 (Johns Hopkins Ion Channel Center, 2012).
Activity calls are given as the source filed them.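 The calls were made as follows: active = KCNQ2 potassium channel blocked by over 30% at some tested dose, with a dose response curve fitted; inactive = no blocking at any dose, or no fitted curve.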

biological target: Potassium voltage-gated channel subfamily KQT member 2 (Rattus norvegicus) (UniProt O88943); assay: block of rat KCNQ2 potassium current – cell-based, FluxOR thallium flux, concentration-response, set 4, selectivity assay for KCNK9 inhibitor project, SAR follow-up (AID 623913); settings: KCNQ2 cells, FluxOR thallium flux fluorescence
In short: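 Test system: CHO cells expressing rat KCNQ2 potassium channel / Schedule: dye 90 min, compounds 20 min, room temperature / Measured by: FluxOR thallium flux fluorescence, kinetic read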

Sequence of Potassium voltage-gated channel subfamily KQT member 2 (Rattus norvegicus) (O88943 whole entry, looked up): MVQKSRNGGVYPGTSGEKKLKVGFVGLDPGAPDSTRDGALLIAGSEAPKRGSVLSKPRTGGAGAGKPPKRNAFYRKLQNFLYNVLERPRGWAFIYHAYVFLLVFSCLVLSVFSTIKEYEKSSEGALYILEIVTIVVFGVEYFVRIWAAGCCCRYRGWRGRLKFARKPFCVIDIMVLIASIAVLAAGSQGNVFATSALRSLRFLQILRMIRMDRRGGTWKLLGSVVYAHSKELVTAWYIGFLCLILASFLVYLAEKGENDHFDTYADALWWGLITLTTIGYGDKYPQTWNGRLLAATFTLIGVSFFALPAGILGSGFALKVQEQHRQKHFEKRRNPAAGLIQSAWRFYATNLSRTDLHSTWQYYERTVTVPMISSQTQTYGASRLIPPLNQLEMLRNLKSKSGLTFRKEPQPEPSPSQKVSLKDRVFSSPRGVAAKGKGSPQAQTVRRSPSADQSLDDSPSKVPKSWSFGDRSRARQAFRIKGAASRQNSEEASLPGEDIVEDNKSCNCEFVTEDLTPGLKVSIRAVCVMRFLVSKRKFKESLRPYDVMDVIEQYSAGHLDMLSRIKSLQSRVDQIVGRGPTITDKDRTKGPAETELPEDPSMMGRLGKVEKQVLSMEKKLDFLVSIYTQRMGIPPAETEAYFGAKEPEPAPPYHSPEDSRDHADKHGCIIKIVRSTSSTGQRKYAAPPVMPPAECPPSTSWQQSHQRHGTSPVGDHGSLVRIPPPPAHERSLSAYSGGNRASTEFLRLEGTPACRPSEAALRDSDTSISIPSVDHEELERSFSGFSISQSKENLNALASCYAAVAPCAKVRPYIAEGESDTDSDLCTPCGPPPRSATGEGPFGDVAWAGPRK

IC50 | Compound
11.1 µM | COc1ccc(C(=O)CCSc2nnc(-c3ccco3)n2C(C)C2CC3CCC2C3)cc1OC (stereo not given)

same assay, conditions: KCNQ2 cells, FluxOR thallium flux fluorescence; at 30 µM (top of the series)

thallium flux ratio, lower = inhibition | Compound
inactive | COc1cccc(CCSc2nnc(-c3ccco3)n2C(C)C2CC3CCC2C3)c1 (stereo not given)
inactive | C[C@@H]([C@@H]1CC2CC[C@H]1C2)n1c(-c2ccsc2)n[nH]c1=S
inactive | CC(C1C[C@H]2CCC1C2)n1c(-c2ccsc2)n[nH]c1=S (stereo not given in full)
inactive | CC(C1CC2CCC1C2)n1c(SCC(=O)N2CCN(C)CC2)nnc1-c1ccco1 (stereo not given)
inactive | COc1cccc(-c2n[nH]c(=S)n2[C@H](C)[C@@H]2CC3CC[C@H]2C3)c1
inactive | CC(C1CC2CCC1C2)n1c(SCCc2ccccn2)nnc1-c1ccco1 (stereo not given)
inactive | COc1cccc(-c2nnc(SSc3nnc(-c4cccc(OC)c4)n3C(C)C3CC4CCC3C4)n2C(C)C2CC3CCC2C3)c1 (stereo not given)
inactive | C[C@H](C1CCCCC1)n1c(-c2ccsc2)n[nH]c1=S
inactive | CC(C1CC2CCC1C2)n1c(SCCN2CCOCC2)nnc1-c1ccco1 (stereo not given)
inactive | CCCC(=O)C1CCN(c2ncnc3c2CN(C(=O)c2ccc(-c4ccccc4)cc2)CC3)CC1
inactive | COc1cccc(-c2n[nH]c(=S)n2[C@H](C)C2CCCCC2)c1
inactive | CC(C1CC2CCC1C2)n1c(N)nnc1-c1ccco1 (stereo not given)
inactive | C[C@H]([C@@H]1CC2CC[C@H]1C2)n1c(-c2ccco2)n[nH]c1=S
inactive | C[C@H](C1CCCCC1)n1c(-c2ccccc2F)n[nH]c1=S
inactive | C[C@H]([C@@H]1CC2CC[C@H]1C2)n1c(-c2ccsc2)n[nH]c1=S
inactive | CC([C@@H]1CC2CC[C@H]1C2)n1c(-c2ccsc2)n[nH]c1=S (stereo not given in full)
inactive | COc1ccc(CSc2nnc(-c3ccco3)n2C(C)C2CC3CCC2C3)cc1OC (stereo not given)
inactive | C[C@H]([C@@H]1CC2CC[C@H]1C2)n1c(-c2ccccc2F)n[nH]c1=S
inactive | COc1ccc(CC(=O)NCc2ccccc2-c2ccccc2C(=O)NCc2ccc(F)cc2F)cc1
inactive | COc1ccc(NC(=O)CSc2nnc(-c3ccco3)n2C(C)C2CC3CCC2C3)cc1OC (stereo not given)
inactive | CC(C1CCN(C)CC1)n1c(-c2ccco2)n[nH]c1=S (stereo not given)
inactive | CC(C1CC2CCC1C2)n1c(SCCc2cccc(O)c2)nnc1-c1ccco1 (stereo not given)
inactive | C[C@@H]([C@@H]1CC2CC[C@H]1C2)n1c(-c2ccco2)n[nH]c1=S
inactive | CC(C1CC2CCC1C2)n1c(-c2ccco2)nn(CCc2ccncc2)c1=S (stereo not given)
